MrgX1 PAM = human MrgX1 positive allosteric modulation, primary screen; hit rate 0.63% among 310,000; MrgX1-HEK293, Fluo-4 calcium flux, FDSS; stronger effect = higher value; Q96LB2; B-score at 10 µM;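 active = plate-corrected calcium response at least 3 library SD above typical, normal starting fluorescence, not activating the receptor alone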;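 also: compound read alongside a low EC10 to EC30 dose of BAM8-22 agonist; peak minus trough fluorescence over baseline measured at the second addition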
Target sequence (Q96LB2 whole entry, looked up): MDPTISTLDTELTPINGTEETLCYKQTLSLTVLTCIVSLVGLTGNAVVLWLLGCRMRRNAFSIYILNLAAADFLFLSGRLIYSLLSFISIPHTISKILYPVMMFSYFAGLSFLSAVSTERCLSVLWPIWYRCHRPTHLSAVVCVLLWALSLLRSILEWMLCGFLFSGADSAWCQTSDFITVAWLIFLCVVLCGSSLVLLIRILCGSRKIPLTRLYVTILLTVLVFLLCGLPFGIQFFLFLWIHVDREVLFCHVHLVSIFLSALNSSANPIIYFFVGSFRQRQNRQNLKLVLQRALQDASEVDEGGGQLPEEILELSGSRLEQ
RGS4 act = RGS4 potentiation or activation | HEK293 M3R/inducible RGS4, carbachol calcium flux Fluo4; stronger effect = lower value | B-score at 10 µM | hit rate 0.92% among 310,000;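 active = B-score of the integrated calcium signal more than 4 SD below the library mean, with starting fluorescence not abnormally high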;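 also: negative B-score means reduced calcium response which marks RGS4 activation or potentiation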
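Test system: HEK293 cells with stable M3R and inducible RGS4; also added: carbachol at ECmax as muscarinic agonist stimulus; schedule: dye loading 30 min 37 °C, buffer rest 30 min RT; technique: kinetic calcium fluorescence imaging with Fluo4-AM dye, 2 µM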
MrgX1 antagonist = blocks BAM8-22 activation of human MrgX1 receptor; B-score at 10 µM; hit rate 1.3% among 310,000; Q96LB2; MRGX1-HEK293 calcium flux, Fluo-4, BAM8-22 antagonism; stronger effect = lower value;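 active = calcium-response B-score plate-corrected more than 3 library SD below zero, starting fluorescence within 5 deviations, no agonist response on first addition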;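 also: peak minus trough fluorescence over baseline after final BAM8-22 challenge near maximal dose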
MrgX1 ag = activates human MrgX1 receptor signaling. MrgX1-HEK293 cells, Fluo-4 calcium fluorescence, agonist mode; stronger effect = higher value. B-score at 10 µM. hit rate 0.44% among 310,000;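 active = calcium response B-score plate-corrected fluorescence ratio at least 3 library SD, with starting fluorescence B-score inside 5 SD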
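Assay system: MrgX1-expressing HEK293 cells / Amount: fifteen thousand cells per well / Doses: test compound in the initial addition of three / Timing: cells plated overnight, dye loaded 0.5 h 37 °C, 0.5 h room temperature / Technique: kinetic calcium dye fluorescence, Fluo-4 NW / Control set: positive and negative controls per plate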
RGS4 block = inhibitors of human RGS4 | HEK293 M3R/RGS4 inducible, Fluo-4 calcium flux; stronger effect = higher value; triggered by carbachol at its EC20 | hit rate 0.45% among 310,000 | AID 463165 | B-score at 10 µM;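 active = B-score, a plate-corrected calcium signal, over three deviations above library mean, with baseline fluorescence within five deviations of library mean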;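 also: RGS4 expression induced by doxycycline in cells with stable M3 receptor; B-score is computed from the integrated fluorescence ratio over baseline after carbachol; higher B-score means a larger calcium signal and so more RGS4 inhibition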
Target sequence (P49798 whole entry, looked up): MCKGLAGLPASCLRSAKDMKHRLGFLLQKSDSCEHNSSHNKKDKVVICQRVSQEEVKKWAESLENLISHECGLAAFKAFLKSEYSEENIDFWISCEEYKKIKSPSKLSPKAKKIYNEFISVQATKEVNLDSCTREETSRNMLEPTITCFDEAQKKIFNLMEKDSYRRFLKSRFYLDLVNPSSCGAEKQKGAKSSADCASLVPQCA
RGS4 inh valid = RGS4 inhibitor validation; hit rate 65% among 1,700; HEK293 M3R/RGS4, carbachol calcium Fluo-4 fluorescence; carbachol added at its EC20; 0 = buffer wells, 100 = carbachol control; shares compounds with RGS4 block; calcium response, % at 10 µM;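 active = duplicate-averaged calcium response above the buffer-only control mean plus 5 SD of those controls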;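 also: integrated fluorescence ratio F max minus min over baseline F0; higher response in RGS4-induced cells means RGS4 inhibition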
RGS4 uninduced = counter-screen for RGS4 inhibitors: effect in non-induced cells | HEK293 M3R non-induced, carbachol calcium Fluo-4; submaximal (EC20) carbachol stimulus; buffer wells 0%, carbachol control wells 100% | activity (percent), % at 10 µM | shares compounds with RGS4 block | AID 493000 | hit rate 20% among 1,900; call rule not given here;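 also: RGS4 induction absent so cells express M3R without RGS4; higher means more calcium signal and flags a non-specific hit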
RGS4 inh ctr2 = second RGS4 inhibitor counter-screen in uninduced cells lacking carbachol. shares compounds with RGS4 block. HEK293 M3R/RGS4 non-induced, Fluo-4 calcium, no carbachol; normalised: buffer wells 0%, carbachol wells 100%. hit rate 22% among 1,900. calcium response (agonist-mode artifact), % at 10 µM;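 active = duplicate-averaged calcium rise in uninduced cells above buffer wells' mean plus 5 SD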
A number is an active result; . = inactive; / = no result given. Rows were chosen to be rich in hits. Some 3.5% of all compounds tested hit in one or more screens of this group.

SMILES | MrgX1 PAM | RGS4 act | MrgX1 antagonist | MrgX1 ag | RGS4 block | RGS4 inh valid | RGS4 uninduced | RGS4 inh ctr2
Cn1nc(C(=O)NCc2ccccc2)c2ccccc2c1=O | . | . | . | . | . | / | / | /
COc1ccc(OC)c(S(=O)(=O)N2CCC(C(=O)N3CCOCC3)CC2)c1 | . | . | . | . | . | . | . | .
O=C(CCCN1CCOCC1)c1ccc2c(c1)OCCO2 | . | . | . | . | . | . | . | .
CC1CCCN(Cc2c(O)ccc3c(=O)c(-c4nc5ccccc5s4)c(N)oc23)C1 (stereo unspecified) | . | . | . | . | 5 | 16% | . | .
CCCn1c(Nc2cccc(OC)c2)nc2ccccc21 | . | . | . | . | . | / | / | /
Cc1noc(/C=C/c2cccnc2)c1[N+](=O)[O-] | . | . | . | . | 5.7 | 18% | . | .
Cc1ccc(Nc2nc(N)nc(CSc3nc4ccccc4s3)n2)cc1 | . | . | . | . | 5.07 | 8.0% | . | .
Cc1ccc(/C=C2\C(=N)N3N=C(CC(=O)N4CCCCC4)SC3=NC2=O)cc1 | . | . | . | . | . | / | / | /
Cc1ccc(S(=O)(=O)NC(C(=O)Oc2ccc3c(C)c(Cl)c(=O)oc3c2)c2ccccc2)cc1 (stereo unspecified) | . | . | . | . | . | / | / | /
O=C(c1ccc(COCC(F)(F)F)o1)N1CCCC1 | . | . | . | . | 5.9 | . | . | .
O=C(CN1CCN(c2ccc(F)cc2)CC1)Nc1nccs1 | . | . | . | . | . | / | / | /
Cc1ccc(-c2ccc(/C=C3\C(=O)ON=C3c3ccccc3)o2)c([N+](=O)[O-])c1 | . | . | -6.31 | . | 11.7 | . | . | 14.0%
COc1ccc(C)cc1S(=O)(=O)N1CCCC(C(=O)N2CCN(c3ccccc3F)CC2)C1 (stereo unspecified) | . | . | . | . | . | / | / | /
Nc1nc(Nc2ccccc2F)sc1C(=O)c1ccccc1 | . | . | . | . | 6.52 | 28.0% | . | .
O=C(Nc1cccc(Cl)c1)Nc1nnc(CC2=CCCCC2)s1 | . | . | . | . | 10 | 5.5% | . | .
O=C1Nc2ccc(Br)cc2/C1=C/C(=O)c1ccc2c(c1)OCO2 | . | . | -5 | . | 6.1 | . | 41% | .
COc1ccc(S(=O)(=O)NCCC(=O)NCc2ccccc2)cc1 | . | . | . | . | . | . | . | .
Cc1c(NC(=O)COC(=O)c2ncc(Cl)c(Cl)c2Cl)c(=O)n(-c2ccccc2)n1C | . | . | . | . | . | / | / | /
CCOc1cccnc1Sc1ccccc1 | . | . | . | . | . | / | / | /
Cc1cc(N)n2ncc(-c3ccc(Cl)cc3)c2n1 | . | . | . | . | 5.1 | 17% | . | .
O=C(CSc1nnc(SCc2ccc(Cl)cc2)s1)N/N=C/c1c[nH]c2ccccc12 | . | . | . | . | . | / | . | .
O=C(O)CCC(=O)Nc1sc2c(c1C(=O)Nc1ccccc1)CCCCC2 | . | . | . | . | 5.5 | 7.0% | 64% | .
COc1ccc(Cl)cc1NC(=O)CSc1nnc(-c2ccco2)o1 | . | . | . | . | . | / | / | /
CN(CC(=O)Nc1ccc(OC(F)(F)F)cc1)S(=O)(=O)c1cnc[nH]1 | . | . | . | . | . | / | / | /
Cc1ccc(Cc2cc(-c3ccc(C)cc3)n[nH]c2=O)cc1 | . | . | . | . | . | / | . | .
SMILES | MrgX1 PAM | RGS4 act | MrgX1 antagonist | MrgX1 ag | RGS4 block | RGS4 inh valid | RGS4 uninduced | RGS4 inh ctr2
O=c1[nH]cc([N+](=O)[O-])cc1Br | . | . | . | . | . | / | / | /
CC(C)Sc1cc(N2CCCC2)nc(-c2ccc(F)cc2)n1 | . | . | . | . | 9.2 | 26% | . | .
Cc1c(C)c2c(OCC(=O)N3CCC(C(N)=O)CC3)cc3c(c2oc1=O)CCC(C)(C)O3 | . | . | . | . | . | / | / | /
CC(=O)Nc1cccc(C(=O)OCC(=O)NNC(=O)c2cccs2)c1 | . | . | . | . | . | / | / | /
NC1=NC2(CCC(c3ccccc3)CC2)n2c(nc3ccccc32)N1 (stereo unspecified) | . | . | . | . | 5.2 | 58% | . | .
CCCCC1=CC2=C(c3ccco3)C(=O)C(C)(OC(=O)c3ccc(OC)cc3)C(=O)C2=CN1CC(C)C (stereo unspecified) | . | . | . | . | 6.8 | 5.0% | . | .
CC(Cc1ccccn1)NC(=O)CCc1nnc(C2CCCCC2)o1 (stereo unspecified) | . | . | . | . | . | / | / | /
COc1ccc(C(c2c(C)[nH]n(-c3ccccc3)c2=O)c2c(C)[nH]n(-c3ccccc3)c2=O)cc1OC | . | . | . | . | . | / | . | .
CC(=O)Nc1ccc(Nc2cc(C)nc3c(-c4ccccc4)c(C)nn23)cc1 | . | . | . | . | 8.6 | 13% | . | .
Cc1[nH]n(-c2ccccc2)c(=O)c1C(C[N+](=O)[O-])c1ccc(F)cc1 (stereo unspecified) | . | . | . | . | . | / | . | 7.5%
CC(C)C(=O)Nc1cccc(-c2nc3ncccc3o2)c1 | . | . | . | . | . | / | / | /
Cc1cc(C)c(C(N)=O)c(Nc2cccc(Cl)c2C)n1 | . | . | . | . | . | / | / | /
CC1CCCC(NCC(=O)Nc2ccc(C(N)=O)cc2)C1C (stereo unspecified) | . | . | . | . | . | / | / | /
O=C(O)C(Cc1ccccc1)n1cccc1 (stereo unspecified) | . | . | . | . | . | / | / | /

Screens: PubChem, Johns Hopkins Ion Channel Center
